Assay results as given in ChEMBL document CHEMBL4184148 (Bioorg Med Chem Lett, 2017).

How the values were obtained:
[1] = molecular target: Cyclin-dependent kinase 14 (Homo sapiens) (UniProt O94921); assay: Binding affinity to wild-type human full length PFTK1 (M1 to H451 residues) expressed in Escherichia coli BL21 at 1 uM by Kinomescan method relative to control
Outline: (§1)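 Kinome-wide competition binding panel run by an outside provider, with each compound tested at a single concentration. Activity is read against the kinase panel.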

[2] = molecular target: Leukocyte tyrosine kinase receptor (Homo sapiens) (UniProt P29376); assay: Binding affinity to wild-type human partial length LTK (P422 to S744 residues) expressed in Escherichia coli BL21 at 1 uM by Kinomescan method relative to control
[3] = molecular target: Serine/threonine-protein kinase N1 (Homo sapiens) (UniProt Q16512); assay: Binding affinity to wild-type human partial length PKN1 (E598 to C948 residues) expressed in Escherichia coli BL21 at 1 uM by Kinomescan method relative to control
[4] = molecular target: Mitogen-activated protein kinase 9 (Homo sapiens) (UniProt P45984); assay: Binding affinity to wild-type human full length JNK2 (M1 to Q382 residues) expressed in HEK293 cells at 1 uM by Kinomescan method relative to control; type: cell-based
Outline: (§2)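 Run as one kinome-wide competition binding panel with each compound at a single fixed concentration. Results were plotted as a kinome-wide selectivity map.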

[5] = molecular target: Receptor tyrosine-protein kinase erbB-3 (Homo sapiens) (UniProt P21860); assay: Binding affinity to wild-type human partial length ERBB3 (G684 to A987 residues) expressed in HEK293 cells at 1 uM by Kinomescan method relative to control; type: cell-based
[6] = molecular target: Inhibitor of nuclear factor kappa-B kinase subunit epsilon (Homo sapiens) (UniProt Q14164); assay: Binding affinity to wild-type human full length IKK-epsilon (M1 to V716 residues) expressed in HEK293 cells at 1 uM by Kinomescan method relative to control; type: cell-based
[7] = molecular target: Insulin receptor (Homo sapiens) (UniProt P06213); assay: Binding affinity to wild-type human partial length INSR (P997 to E1318 residues) expressed in HEK293 cells at 1 uM by Kinomescan method relative to control; type: cell-based
HeLa = assay: Cytotoxicity against human HeLa cells assessed as reduction in cell viability after 72 hrs by CellTiter-Glo assay; type: functional, cell-based
Outline: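 Cells were treated across a dose-response range for 72 h, and viability was read by CellTiter-Glo luminescence. Measurements were made in triplicate and reported with standard error.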

[8] = molecular target: Leucine-rich repeat serine/threonine-protein kinase 2 (Homo sapiens, UniProt Q5S007); assay: Binding affinity to wild-type human partial length LRRK2 (H970 to E2527 residues) expressed in HEK293 cells at 1 uM by Kinomescan method relative to control; type: cell-based
[9] = molecular target: Inhibitor of nuclear factor kappa-B kinase subunit alpha (Homo sapiens) (UniProt O15111); assay: Binding affinity to wild-type human full length IKK-alpha (M1 to E745 residues) expressed in HEK293 cells at 1 uM by Kinomescan method relative to control; type: cell-based; outline: as §2
[10] = molecular target: Serine/threonine-protein kinase DCLK3 (Homo sapiens) (UniProt Q9C098); assay: Binding affinity to wild-type human partial length DCAMKL3 (E140 to V628 residues) expressed in Escherichia coli BL21 at 1 uM by Kinomescan method relative to control
[11] = molecular target: Dual specificity mitogen-activated protein kinase kinase 6 (Homo sapiens) (UniProt P52564); assay: Binding affinity to wild-type human partial length MEK6 (K36 to D334 residues) expressed in Escherichia coli BL21 at 1 uM by Kinomescan method relative to control
[12] = molecular target: Calcium/calmodulin-dependent protein kinase type IV (Homo sapiens) (UniProt Q16566); assay: Binding affinity to wild-type human partial length CAMK4 (A22 to A322 residues) expressed in Escherichia coli BL21 at 1 uM by Kinomescan method relative to control
[13] = molecular target: Dual specificity mitogen-activated protein kinase kinase 5 (Homo sapiens) (UniProt Q13163); assay: Binding affinity to wild-type human partial length MEK5 (L98 to P448 residues) expressed in HEK293 cells at 1 uM by Kinomescan method relative to control; type: cell-based
[14] = molecular target: Casein kinase I isoform gamma-2 (Homo sapiens) (UniProt P78368); assay: Binding affinity to wild-type human full length CSNK1G2 (M1 to K415 residues) expressed in Escherichia coli BL21 at 1 uM by Kinomescan method relative to control; outline: as §2
[15] = molecular target: Calcium/calmodulin-dependent protein kinase type 1 (Homo sapiens) (UniProt Q14012); assay: Binding affinity to wild-type human full length CAMK1 (M1 to L370 residues) expressed in Escherichia coli BL21 at 1 uM by Kinomescan method relative to control
[16] = molecular target: Microtubule-associated serine/threonine-protein kinase 1 (Homo sapiens) (UniProt Q9Y2H9); assay: Binding affinity to wild-type human partial length MAST1 (S346 to V730 residues) expressed in HEK293 cells at 1 uM by Kinomescan method relative to control; type: cell-based
[17] = molecular target: Serine/threonine-protein kinase MRCK alpha (Homo sapiens) (UniProt Q5VT25); assay: Binding affinity to wild-type human partial length MRCKA (L57 to V418 residues) expressed in Escherichia coli BL21 at 1 uM by Kinomescan method relative to control
[18] = molecular target: Serine/threonine-protein kinase pim-2 (Homo sapiens) (UniProt Q9P1W9); assay: Binding affinity to wild-type human partial length PIM2 (M1 to E291 residues) expressed in Escherichia coli BL21 at 1 uM by Kinomescan method relative to control
[19] = molecular target: Serine/threonine-protein kinase PAK 2 (Homo sapiens) (UniProt Q13177); assay: Binding affinity to wild-type human partial length PAK2 (P151 to R525 residues) expressed in Escherichia coli BL21 at 1 uM by Kinomescan method relative to control
[20] = test system: Epidermal growth factor receptor (Homo sapiens), P00533 [L861Q]; assay: Binding affinity to human partial length EGFR L861Q mutant (R669 to V1011 residues) expressed in Escherichia coli BL21 at 1 uM by Kinomescan method relative to control
[21] = molecular target: Receptor tyrosine-protein kinase erbB-2 (Homo sapiens) (UniProt P04626); assay: Binding affinity to wild-type human partial length ERBB2 (K646 to V1225 residues) expressed in HEK293 cells at 1 uM by Kinomescan method relative to control; type: cell-based
[22] = molecular target: Dual specificity protein kinase CLK1 (Homo sapiens) (UniProt P49759); assay: Binding affinity to wild-type human full length CLK1 (M1 to I484 residues) expressed in Escherichia coli BL21 at 1 uM by Kinomescan method relative to control; outline: as §2
[23] = molecular target: Mitogen-activated protein kinase kinase kinase kinase 1 (Homo sapiens) (UniProt Q92918); assay: Binding affinity to wild-type human full length HPK1 (M1 to R799 residues) expressed in Escherichia coli BL21 at 1 uM by Kinomescan method relative to control; outline: as §2
[24] = molecular target: Mitogen-activated protein kinase kinase kinase 6 (Homo sapiens) (UniProt O95382); assay: Binding affinity to wild-type human partial length ASK2 (M278 to R972 residues) expressed in HEK293 cells at 1 uM by Kinomescan method relative to control; type: cell-based; outline: as §1

Sequence of Receptor tyrosine-protein kinase erbB-3 (Homo sapiens) (P21860 whole entry, the tested form may be a part): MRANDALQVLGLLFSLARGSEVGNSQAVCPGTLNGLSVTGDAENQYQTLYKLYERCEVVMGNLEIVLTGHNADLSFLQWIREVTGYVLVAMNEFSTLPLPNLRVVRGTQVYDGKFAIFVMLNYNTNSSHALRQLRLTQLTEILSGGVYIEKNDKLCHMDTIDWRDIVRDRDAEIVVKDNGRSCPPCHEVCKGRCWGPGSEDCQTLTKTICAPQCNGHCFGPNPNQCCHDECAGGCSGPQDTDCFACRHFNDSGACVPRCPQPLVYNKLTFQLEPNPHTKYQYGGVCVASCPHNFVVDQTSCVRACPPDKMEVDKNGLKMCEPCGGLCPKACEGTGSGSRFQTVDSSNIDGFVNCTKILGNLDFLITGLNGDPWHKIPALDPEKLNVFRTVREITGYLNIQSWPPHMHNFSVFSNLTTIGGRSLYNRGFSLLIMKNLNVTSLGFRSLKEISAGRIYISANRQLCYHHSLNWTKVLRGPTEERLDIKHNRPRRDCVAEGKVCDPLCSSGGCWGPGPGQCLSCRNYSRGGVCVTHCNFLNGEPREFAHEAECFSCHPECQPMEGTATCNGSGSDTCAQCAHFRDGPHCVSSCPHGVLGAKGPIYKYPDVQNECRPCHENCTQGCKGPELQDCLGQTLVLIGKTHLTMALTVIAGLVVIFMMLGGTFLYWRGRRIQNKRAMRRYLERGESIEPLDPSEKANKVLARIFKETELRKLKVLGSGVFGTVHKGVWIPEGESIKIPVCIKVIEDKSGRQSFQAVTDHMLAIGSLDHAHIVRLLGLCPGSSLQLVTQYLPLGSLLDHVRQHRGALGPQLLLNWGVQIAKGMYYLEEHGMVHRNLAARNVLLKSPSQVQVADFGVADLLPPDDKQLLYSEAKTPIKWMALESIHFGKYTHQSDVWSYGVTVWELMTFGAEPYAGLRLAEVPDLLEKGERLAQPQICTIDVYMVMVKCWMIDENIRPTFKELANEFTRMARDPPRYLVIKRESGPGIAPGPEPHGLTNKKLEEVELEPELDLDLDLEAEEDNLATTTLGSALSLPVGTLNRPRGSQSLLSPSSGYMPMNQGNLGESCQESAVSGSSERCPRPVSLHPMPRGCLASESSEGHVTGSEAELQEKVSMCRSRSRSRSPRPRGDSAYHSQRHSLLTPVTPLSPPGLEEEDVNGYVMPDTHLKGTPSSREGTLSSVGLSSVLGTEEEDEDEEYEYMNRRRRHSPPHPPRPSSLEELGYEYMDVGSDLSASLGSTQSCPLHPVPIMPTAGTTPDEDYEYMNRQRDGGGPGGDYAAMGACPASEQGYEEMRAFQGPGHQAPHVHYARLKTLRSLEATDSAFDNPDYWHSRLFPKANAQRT
Sequence of Receptor tyrosine-protein kinase erbB-2 (Homo sapiens) (P04626 whole entry, the tested form may be a part): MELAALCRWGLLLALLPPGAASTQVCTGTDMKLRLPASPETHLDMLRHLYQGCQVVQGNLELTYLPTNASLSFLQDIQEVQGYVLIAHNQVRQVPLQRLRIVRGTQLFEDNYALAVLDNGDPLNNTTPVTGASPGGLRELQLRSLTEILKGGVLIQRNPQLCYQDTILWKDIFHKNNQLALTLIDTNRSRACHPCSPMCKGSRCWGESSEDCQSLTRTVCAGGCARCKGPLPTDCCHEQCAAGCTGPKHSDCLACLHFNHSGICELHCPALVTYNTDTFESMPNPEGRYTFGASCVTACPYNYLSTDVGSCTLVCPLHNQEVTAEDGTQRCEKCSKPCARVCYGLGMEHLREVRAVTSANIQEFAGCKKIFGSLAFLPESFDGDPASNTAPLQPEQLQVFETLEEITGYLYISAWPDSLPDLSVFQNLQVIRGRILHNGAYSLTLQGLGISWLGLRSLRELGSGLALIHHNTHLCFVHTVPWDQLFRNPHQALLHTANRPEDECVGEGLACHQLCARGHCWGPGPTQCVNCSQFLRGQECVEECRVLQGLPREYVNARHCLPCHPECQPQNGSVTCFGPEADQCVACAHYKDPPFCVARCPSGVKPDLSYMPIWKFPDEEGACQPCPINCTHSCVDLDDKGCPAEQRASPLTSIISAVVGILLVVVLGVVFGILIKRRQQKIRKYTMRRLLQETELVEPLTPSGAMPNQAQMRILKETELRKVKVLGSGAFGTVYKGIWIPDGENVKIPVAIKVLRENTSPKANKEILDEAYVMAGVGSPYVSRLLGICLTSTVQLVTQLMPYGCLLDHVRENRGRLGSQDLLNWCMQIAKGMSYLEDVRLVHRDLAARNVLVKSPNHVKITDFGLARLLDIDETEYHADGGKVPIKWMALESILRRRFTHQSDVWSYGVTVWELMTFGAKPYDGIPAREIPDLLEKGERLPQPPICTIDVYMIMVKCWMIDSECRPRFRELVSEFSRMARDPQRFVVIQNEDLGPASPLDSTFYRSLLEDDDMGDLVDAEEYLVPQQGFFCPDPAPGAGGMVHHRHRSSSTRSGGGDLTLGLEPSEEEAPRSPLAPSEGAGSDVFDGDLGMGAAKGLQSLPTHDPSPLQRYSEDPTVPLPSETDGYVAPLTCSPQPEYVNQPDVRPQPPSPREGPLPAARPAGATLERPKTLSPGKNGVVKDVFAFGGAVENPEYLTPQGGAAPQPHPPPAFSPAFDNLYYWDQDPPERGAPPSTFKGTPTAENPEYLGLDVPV
Sequence of Mitogen-activated protein kinase 9 (Homo sapiens) (P45984 whole entry, looked up, the tested form may be a part): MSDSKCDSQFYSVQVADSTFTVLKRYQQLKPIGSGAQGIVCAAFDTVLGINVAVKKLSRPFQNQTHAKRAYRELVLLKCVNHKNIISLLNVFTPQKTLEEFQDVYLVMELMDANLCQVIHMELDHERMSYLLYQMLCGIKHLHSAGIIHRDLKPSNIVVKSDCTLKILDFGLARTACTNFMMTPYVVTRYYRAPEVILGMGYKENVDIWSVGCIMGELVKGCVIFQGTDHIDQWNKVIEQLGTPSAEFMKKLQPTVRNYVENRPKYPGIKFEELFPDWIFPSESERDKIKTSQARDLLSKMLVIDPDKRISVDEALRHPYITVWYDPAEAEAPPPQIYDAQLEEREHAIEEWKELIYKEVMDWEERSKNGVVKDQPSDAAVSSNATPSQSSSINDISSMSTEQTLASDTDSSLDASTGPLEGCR
Sequence of Cyclin-dependent kinase 14 (Homo sapiens) (O94921 whole entry, the tested form may be a part): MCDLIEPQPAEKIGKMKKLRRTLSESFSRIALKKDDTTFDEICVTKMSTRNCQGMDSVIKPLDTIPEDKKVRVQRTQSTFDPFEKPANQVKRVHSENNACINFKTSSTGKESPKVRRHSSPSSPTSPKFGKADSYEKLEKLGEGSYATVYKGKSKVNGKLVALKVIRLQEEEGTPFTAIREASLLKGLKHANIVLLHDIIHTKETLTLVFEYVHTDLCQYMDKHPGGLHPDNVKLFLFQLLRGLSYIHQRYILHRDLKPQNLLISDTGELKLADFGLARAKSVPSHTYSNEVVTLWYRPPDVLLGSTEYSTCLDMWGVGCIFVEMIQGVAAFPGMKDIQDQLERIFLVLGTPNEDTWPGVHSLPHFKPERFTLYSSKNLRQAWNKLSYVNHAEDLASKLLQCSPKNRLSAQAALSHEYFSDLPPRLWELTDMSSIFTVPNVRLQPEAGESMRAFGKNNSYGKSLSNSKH
Sequence of Calcium/calmodulin-dependent protein kinase type IV (Homo sapiens) (Q16566 whole entry, the tested form may be a part): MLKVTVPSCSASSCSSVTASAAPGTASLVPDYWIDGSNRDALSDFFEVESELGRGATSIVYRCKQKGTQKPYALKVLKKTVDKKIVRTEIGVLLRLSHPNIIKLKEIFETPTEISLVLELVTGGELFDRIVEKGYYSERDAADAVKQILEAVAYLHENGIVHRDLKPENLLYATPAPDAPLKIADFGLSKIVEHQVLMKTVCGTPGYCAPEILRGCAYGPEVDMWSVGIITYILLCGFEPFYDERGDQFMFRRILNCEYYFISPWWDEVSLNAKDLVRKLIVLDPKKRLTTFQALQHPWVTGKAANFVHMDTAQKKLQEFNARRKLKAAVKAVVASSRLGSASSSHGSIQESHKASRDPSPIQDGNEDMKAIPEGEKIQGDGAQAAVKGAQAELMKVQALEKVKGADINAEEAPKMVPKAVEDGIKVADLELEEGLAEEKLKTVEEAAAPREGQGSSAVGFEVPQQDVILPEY
Sequence of Serine/threonine-protein kinase pim-2 (Homo sapiens) (Q9P1W9 whole entry, looked up, the tested form may be a part): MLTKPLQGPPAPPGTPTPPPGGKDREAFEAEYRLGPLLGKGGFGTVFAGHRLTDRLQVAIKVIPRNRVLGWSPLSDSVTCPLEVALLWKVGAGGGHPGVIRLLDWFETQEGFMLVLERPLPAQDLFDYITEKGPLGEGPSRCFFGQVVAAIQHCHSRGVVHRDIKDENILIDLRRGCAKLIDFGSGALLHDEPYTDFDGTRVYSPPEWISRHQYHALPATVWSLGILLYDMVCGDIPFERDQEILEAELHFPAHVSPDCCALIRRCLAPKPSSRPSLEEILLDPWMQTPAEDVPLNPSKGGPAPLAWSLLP
Sequence of Dual specificity mitogen-activated protein kinase kinase 6 (Homo sapiens) (P52564 whole entry, the tested form may be a part): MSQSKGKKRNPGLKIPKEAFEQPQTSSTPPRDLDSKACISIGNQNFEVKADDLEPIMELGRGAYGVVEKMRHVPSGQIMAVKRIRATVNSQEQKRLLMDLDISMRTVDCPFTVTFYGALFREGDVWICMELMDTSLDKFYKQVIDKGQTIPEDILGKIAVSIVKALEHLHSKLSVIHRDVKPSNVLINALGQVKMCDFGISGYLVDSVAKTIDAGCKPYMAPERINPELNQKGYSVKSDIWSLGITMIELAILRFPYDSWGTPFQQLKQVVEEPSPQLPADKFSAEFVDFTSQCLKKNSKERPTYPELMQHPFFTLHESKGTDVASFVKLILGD
Sequence of Calcium/calmodulin-dependent protein kinase type 1 (Homo sapiens) (Q14012 whole entry, looked up, the tested form may be a part): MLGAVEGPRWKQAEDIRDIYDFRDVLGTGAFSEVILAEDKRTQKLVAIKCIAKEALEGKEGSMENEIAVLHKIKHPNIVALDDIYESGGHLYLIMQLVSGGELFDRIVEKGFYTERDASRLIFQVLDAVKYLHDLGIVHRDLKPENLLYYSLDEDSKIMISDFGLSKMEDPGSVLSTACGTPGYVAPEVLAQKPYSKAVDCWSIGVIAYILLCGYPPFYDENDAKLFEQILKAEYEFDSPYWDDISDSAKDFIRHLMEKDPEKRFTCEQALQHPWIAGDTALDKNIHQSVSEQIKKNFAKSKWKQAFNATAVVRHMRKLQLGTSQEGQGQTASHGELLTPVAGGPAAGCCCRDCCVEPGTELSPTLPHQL

## C=CC(=O)Nc1ccc(C(=O)Nc2ccc(Nc3ncc4c(n3)N(C)c3ccc(C)cc3C(=O)N4C)cc2)cc1
[1]
  Activity: 100%
[2]
  Activity: 96%
[3]
  Activity: 82%
[4]
  Activity: 92%
[5]
  Activity: 81%
[6]
  Activity: 88%
[7]
  Activity: 97%
HeLa
  IC50: < 1 nM
[8]
  Activity: 85%
[9]
  Activity: 100%
[10]
  Activity: 93%
[11]
  Activity: 100%
[12]
  Activity: 89%
[13]
  Activity: 99%
[14]
  Activity: 97%
[15]
  Activity: 88%
[16]
  Activity: 90%
[17]
  Activity: 94%
[18]
  Activity: 100%
[19]
  Activity: 86%
[20]
  Activity: 79%
[21]
  Activity: 93%
[22]
  Activity: 100%
[23]
  Activity: 100%
[24]
  Activity: 83%

## CCC(=O)Nc1ccc(C(=O)Nc2ccc(Nc3ncc4c(n3)N(C)c3ccc(C)cc3C(=O)N4C)cc2)cc1
[1]
  Activity: 95%
[2]
  Activity: 85%
[3]
  Activity: 100%
[4]
  Activity: 91%
[5]
  Activity: 85%
[6]
  Activity: 68%
[7]
  Activity: 65%
HeLa
  IC50: < 1 nM
[8]
  Activity: 72%
[9]
  Activity: 99%
[10]
  Activity: 100%
[11]
  Activity: 97%
[12]
  Activity: 87%
[13]
  Activity: 90%
[14]
  Activity: 86%
[15]
  Activity: 90%
[16]
  Activity: 80%
[17]
  Activity: 100%
[18]
  Activity: 100%
[19]
  Activity: 99%
[20]
  Activity: 97%
[21]
  Activity: 100%
[22]
  Activity: 98%
[23]
  Activity: 86%
[24]
  Activity: 89%
